From the RNAGym collection of RNA variant scans (doi:10.1002/anie.201605470)

B1: Osa-1-4 twister ribozyme (parent)
chain: CCGCCUAACACUGCCAAUGCCGGUCCCAAGCCCGGAUAAAAGUGGAGGGGGCGG

Variants of: B1
Assay: self-cleavage, relative activity (ratio to wild type); higher = more cleavage; co-transcriptional
In short: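 Relative activity is the fraction cleaved divided by that of the wild-type ribozyme. The library came from a DNA template for a 54-nucleotide Oryza sativa twister ribozyme, doped at the 48 positions downstream of the cleavage site with 97 % wild-type base and 1 % of each other base. After 2 h of in vitro transcription at 37 °C with co-transcriptional self-cleavage, the RNA was reverse-transcribed with a template-switching oligonucleotide, amplified by PCR and deep-sequenced, and reads with or without upstream sequence gave the cleavage status.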

Row | Variant | self-cleavage
1 | A16G C11U | 0.95
2 | A16G C14A | 0.15
3 | A16G C14G | 0.53
4 | A16G C14U | 0.64
5 | A16G C15A | 0.61
6 | A16G C15G | 0.78
7 | A16G C15U | 0.45
8 | A16G C20A | 0.86
9 | A16G C20G | 0.19
10 | A16G C20U | 0.99
11 | A16G C21A | 0.8
12 | A16G C21G | 0.12
13 | A16G C21U | 0.98
14 | A16G C25A | 0.24
15 | A16G C25G | 0.16
16 | A16G C25U | 0.94
17 | A16G C26A | 0.08
18 | A16G C26G | 0.13
19 | A16G C26U | 0.93
20 | A16G C27A | 0.38
21 | A16G C27G | 0.15
22 | A16G C27U | 0.37
23 | A16G C31A | 0.03
24 | A16G C31G | 0.16

Row | Variant | self-cleavage
25 | A16G C31U | 0.94
26 | A16G C32A | 0.08
27 | A16G C32G | 0.19
28 | A16G C32U | 0.09
29 | A16G C33A | 0.26
30 | A16G C33G | 0.08
31 | A16G C33U | 0.87
32 | A16G C52A | 0.97
33 | A16G C52G | 1
34 | A16G C52U | 0.99
35 | A16G G13A | 0.2
36 | A16G G13C | 0.02
37 | A16G G13U | 0.04
38 | A16G G19A | 0.98
39 | A16G G19C | 0.4
40 | A16G G19U | 0.57
41 | A16G G22A | 1
42 | A16G G22C | 0.19
43 | A16G G22U | 0.82
44 | A16G G23A | 0.68
45 | A16G G23C | 0.09
46 | A16G G23U | 0.14
47 | A16G G30A | 0.04
48 | A16G G30C | 0.05

Row | Variant | self-cleavage
49 | A16G G30U | 0.04
50 | A16G G34A | 0.84
51 | A16G G34C | 0.74
52 | A16G G34U | 0.82
53 | A16G G35A | 0.87
54 | A16G G35C | 0.8
55 | A16G G35U | 0.93
56 | A16G G42A | 0.86
57 | A16G G42C | 0.62
58 | A16G G42U | 0.57
59 | A16G G44A | 0.96
60 | A16G G44C | 0.96
61 | A16G G44U | 0.95
62 | A16G G45A | 0.55
63 | A16G G45C | 0.08
64 | A16G G45U | 0.19
65 | A16G G47A | 0.6
66 | A16G G47C | 0.2
67 | A16G G47U | 0.49
68 | A16G G48A | 0.18
69 | A16G G48C | 0.15
70 | A16G G48U | 0.1
71 | A16G G49A | 0.27
72 | A16G G49C | 0.08

Row | Variant | self-cleavage
73 | A16G G49U | 0.3
74 | A16G G50A | 0.77
75 | A16G G50C | 0.95
76 | A16G G50U | 1.02
77 | A16G G51A | 0.82
78 | A16G G51C | 0.22
79 | A16G G51U | 0.46
80 | A16G G53A | 0.91
81 | A16G G53C | 0.16
82 | A16G G53U | 0.71
83 | A16G G54A | 0.98
84 | A16G G54C | 0.99
85 | A16G G54U | 0.93
86 | A16G U12A | 0.97
87 | A16G U12C | 0.53
88 | A16G U12G | 0.55
89 | A16G U18A | 0.92
90 | A16G U18C | 0.97
91 | A16G U18G | 0.83
92 | A16G U24A | 0.48
93 | A16G U24C | 0.58
94 | A16G U24G | 0.04
95 | A16G U37A | 0.87
96 | A16G U37C | 1.03

Row | Variant | self-cleavage
97 | A16G U37G | 1.02
98 | A16G U43A | 0.89
99 | A16G U43C | 0.53
100 | A16G U43G | 0.62
101 | A16U | 0.97
102 | A16U A7C | 0.04
103 | A16U A7G | 0.27
104 | A16U A7U | 0.06
105 | A16U A8C | 0.06
106 | A16U A8G | 0.62
107 | A16U A8U | 0.35
108 | A16U A17C | 0.94
109 | A16U A17G | 0.96
110 | A16U A17U | 1.01
111 | A16U A28C | 0.91
112 | A16U A28G | 0.24
113 | A16U A28U | 0.87
114 | A16U A29C | 0.04
115 | A16U A29G | 0.18
116 | A16U A29U | 0.11
117 | A16U A36C | 0.6
118 | A16U A36G | 0.97
119 | A16U A36U | 1.01
120 | A16U A38C | 1

Row | Variant | self-cleavage
121 | A16U A38G | 0.94
122 | A16U A38U | 1.05
123 | A16U A39C | 0.93
124 | A16U A39G | 0.4
125 | A16U A39U | 0.87
126 | A16U A40C | 0.07
127 | A16U A40G | 0.38
128 | A16U A40U | 0.55
129 | A16U A41C | 0.93
130 | A16U A41G | 0.36
131 | A16U A41U | 0.97
132 | A16U A46C | 0.07
133 | A16U A46G | 0.05
134 | A16U A46U | 0.05
135 | A16U C9A | 0.42
136 | A16U C9G | 0.91
137 | A16U C9U | 0.62
138 | A16U C11A | 0.64
139 | A16U C11G | 0.55
140 | A16U C11U | 0.8
141 | A16U C14A | 0.05
142 | A16U C14G | 0.11
143 | A16U C14U | 0.3
144 | A16U C15A | 0.35

Row | Variant | self-cleavage
145 | A16U C15G | 0.31
146 | A16U C15U | 0.18
147 | A16U C20A | 0.69
148 | A16U C20G | 0.15
149 | A16U C20U | 0.89
150 | A16U C21A | 0.66
151 | A16U C21G | 0.05
152 | A16U C21U | 0.95
153 | A16U C25A | 0.11
154 | A16U C25G | 0.08
155 | A16U C25U | 0.84
156 | A16U C26A | 0.03
157 | A16U C26G | 0.11
158 | A16U C26U | 0.9
159 | A16U C27A | 0.2
160 | A16U C27G | 0.06
161 | A16U C27U | 0.17
162 | A16U C31A | 0.03
163 | A16U C31G | 0.07
164 | A16U C31U | 0.74
165 | A16U C32A | 0.08
166 | A16U C32G | 0.11
167 | A16U C32U | 0.13
